Converted amounts (≈) assume the structure as drawn. The source made the active and inactive calls. The calls are words filed in the database; no cut-off is given here.
Tests used:
[1] = tested on: Micrococcus flavus; assay: Antimicrobial activity against Micrococcus flavus at 1 umol/spot after 18 hrs by TLC-bioautographic method; assay type: functional
Method in brief: (§1)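 TLC bioautography. Samples are spotted on silica gel TLC plates, then sprayed with bacteria (1.0 × 10^5 cfu/ml) in tryptic soy broth. Plates are incubated 18 h at 37 C and sprayed with 3% aqueous p-iodonitrotetrazolium violet. After a further 3 h, growth is stopped with 70% EtOH. White zones on a pink background are scored as inhibition-zone diameter with standard errors.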

[2] = tested on: Micrococcus flavus; assay: Antimicrobial activity against Micrococcus flavus at 1 umol/disk after 24 hrs by disk diffusion assay; assay type: functional
Method in brief: (§2)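 Disc diffusion on 4 mm filter discs. Bacteria are grown overnight in LB at 28 C, then adjusted in saline to 1.0 × 10^5 cfu/ml. The suspension is mixed into top agar over peptone agar plates. Plates are incubated 24 h at 28 C, and growth-inhibition zone diameter is measured. Streptomycin and ampicillin controls are applied from a 1 mg/ml stock. Tests are done in duplicate.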

[3] = tested on: Pseudomonas aeruginosa; assay: Antimicrobial activity against Pseudomonas aeruginosa at 1 umol/spot after 18 hrs by TLC-bioautographic method; assay type: functional; method in brief: as §1
[4] = tested on: Enterobacter cloacae; assay: Antimicrobial activity against Enterobacter cloacae at 1 umol/disk after 24 hrs by disk diffusion assay; assay type: functional; method in brief: as §2
[5] = tested on: Bacillus cereus; assay: Antimicrobial activity against Bacillus cereus at 10 ug/disk after 24 hrs by disk diffusion assay; assay type: functional; method in brief: as §2
[6] = tested on: Bacillus cereus; assay: Antimicrobial activity against Bacillus cereus at 1 umol/spot after 18 hrs by TLC-bioautographic method; assay type: functional; method in brief: as §1
[7] = tested on: Listeria monocytogenes; assay: Antimicrobial activity against Listeria monocytogenes at 1 umol/disk after 24 hrs by disk diffusion assay; assay type: functional; method in brief: as §2
[8] = tested on: Escherichia coli; assay: Antimicrobial activity against Escherichia coli at 1 umol/spot after 18 hrs by TLC-bioautographic method; assay type: functional; method in brief: as §1
[9] = tested on: Pseudomonas aeruginosa; assay: Antimicrobial activity against Pseudomonas aeruginosa at 1 umol/disk after 24 hrs by disk diffusion assay; assay type: functional; method in brief: as §2
[10] = tested on: Staphylococcus aureus; assay: Antimicrobial activity against Staphylococcus aureus at 1 umol/disk after 24 hrs by disk diffusion assay; assay type: functional; method in brief: as §2
[11] = tested on: Micrococcus flavus; assay: Antimicrobial activity against Micrococcus flavus after 24 hrs by microdilution technique; assay type: functional
Method in brief: (§3)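 Broth microdilution in LB medium. Inoculum is 1.0 × 10^4 cfu per well, from a saline-adjusted suspension of 1.0 × 10^5 cfu/ml. Compounds are dissolved in DMSO. Incubated 24 h at 28 C. MIC is the lowest concentration with no visible growth under a binocular microscope. MBC is read by subculture into fresh broth for 72 h, with no growth taken as 99.5% kill. OD is read at 655 nm.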

[12] = tested on: Salmonella typhimurium; assay: Antimicrobial activity against Salmonella Typhimurium at 1 umol/disk after 24 hrs by disk diffusion assay; assay type: functional, organism-based; settings: Salmonella enterica subsp. enterica serovar Typhimurium; method in brief: as §2
[13] = tested on: Escherichia coli; assay: Antimicrobial activity against Escherichia coli at 10 ug/disk after 24 hrs by disk diffusion assay; assay type: functional; method in brief: as §2
[14] = tested on: Salmonella typhimurium; assay: Antimicrobial activity against Salmonella Typhimurium after 24 hrs by microdilution technique; assay type: functional, Salmonella enterica subsp. enterica serovar Typhimurium; method in brief: as §3
[15] = tested on: Enterobacter cloacae; assay: Antimicrobial activity against Enterobacter cloacae at 1 umol/spot after 18 hrs by TLC-bioautographic method; assay type: functional; method in brief: as §1
[16] = tested on: Staphylococcus aureus; assay: Antimicrobial activity against Staphylococcus aureus at 10 ug/disk after 24 hrs by disk diffusion assay; assay type: functional; method in brief: as §2
[17] = tested on: Salmonella typhimurium; assay: Antimicrobial activity against Salmonella Typhimurium at 10 ug/disk after 24 hrs by disk diffusion assay; assay type: functional, organism-based; settings: Salmonella enterica subsp. enterica serovar Typhimurium; method in brief: as §2
[18] = tested on: Staphylococcus aureus; assay: Antimicrobial activity against Staphylococcus aureus after 24 hrs by microdilution technique; assay type: functional; method in brief: as §3
[19] = tested on: Escherichia coli; assay: Antimicrobial activity against Escherichia coli after 24 hrs by microdilution technique; assay type: functional; method in brief: as §3
[20] = tested on: Listeria monocytogenes; assay: Antimicrobial activity against Listeria monocytogenes at 1 umol/spot after 18 hrs by TLC-bioautographic method; assay type: functional; method in brief: as §1
[21] = tested on: Bacillus cereus; assay: Antimicrobial activity against Bacillus cereus at 1 umol/disk after 24 hrs by disk diffusion assay; assay type: functional; method in brief: as §2
[22] = tested on: Listeria monocytogenes; assay: Antimicrobial activity against Listeria monocytogenes at 10 ug/disk after 24 hrs by disk diffusion assay; assay type: functional; method in brief: as §2
[23] = tested on: Enterobacter cloacae; assay: Antimicrobial activity against Enterobacter cloacae at 10 ug/disk after 24 hrs by disk diffusion assay; assay type: functional; method in brief: as §2
[24] = tested on: Enterobacter cloacae; assay: Antimicrobial activity against Enterobacter cloacae after 24 hrs by microdilution technique; assay type: functional; method in brief: as §3
[25] = tested on: Salmonella typhimurium; assay: Antimicrobial activity against Salmonella Typhimurium at 1 umol/spot after 18 hrs by TLC-bioautographic method; assay type: functional; method in brief: as §1
[26] = tested on: Bacillus cereus; assay: Antimicrobial activity against Bacillus cereus after 24 hrs by microdilution technique; assay type: functional; method in brief: as §3
[27] = tested on: Staphylococcus aureus; assay: Antimicrobial activity against Staphylococcus aureus at 1 umol/spot after 18 hrs by TLC-bioautographic method; assay type: functional; method in brief: as §1
[28] = tested on: Escherichia coli; assay: Antimicrobial activity against Escherichia coli at 1 umol/disk after 24 hrs by disk diffusion assay; assay type: functional; method in brief: as §2
[29] = tested on: Pseudomonas aeruginosa; assay: Antimicrobial activity against Pseudomonas aeruginosa at 10 ug/disk after 24 hrs by disk diffusion assay; assay type: functional; method in brief: as §2
[30] = tested on: Micrococcus flavus; assay: Antimicrobial activity against Micrococcus flavus at 10 ug/disk after 24 hrs by disk diffusion assay; assay type: functional; settings: for zone of inhibition at 10 µg/disc: read-out: IZ; method in brief: as §2
[31] = tested on: Pseudomonas aeruginosa; assay: Antimicrobial activity against Pseudomonas aeruginosa after 24 hrs by microdilution technique; assay type: functional; method in brief: as §3
[32] = tested on: Listeria monocytogenes; assay: Antimicrobial activity against Listeria monocytogenes after 24 hrs by microdilution technique; assay type: functional; method in brief: as §3
[33] = Salmonella enterica subsp. enterica serovar Typhimurium

MIC [11]	MIC ([14]; Salmonella enterica)	MIC [18]	Compound	inhibition zone (IZ) [1]	inhibition zone (IZ) [2]	inhibition zone (IZ) [3]	inhibition zone (IZ) [4]	inhibition zone (IZ) [5]	inhibition zone (IZ) [6]	inhibition zone (IZ) [7]	inhibition zone (IZ) [8]	inhibition zone (IZ) [9]	inhibition zone (IZ) [10]	MBC [11]	inhibition zone (IZ) [12]	inhibition zone (IZ) [13]	inhibition zone (IZ) [15]	inhibition zone (IZ) [16]	inhibition zone (IZ) [17]	MBC [18]	other results
90.5 µM (≈ 50.1 µg/mL)	181 µM (≈ 100 µg/mL)	90.5 µM (≈ 50.1 µg/mL)	COc1ccccc1-c1cc(-c2ccc(Nc3nc(Nc4ccccc4)nc(Nc4ccccc4)n3)cc2)nc(N)n1	0.06 millimeter	0.03 millimeter	inactive	inactive	inactive	inactive	inactive	inactive	inactive	inactive	181 µM (≈ 100 µg/mL)	inactive	inactive	inactive	inactive	inactive	181 µM (≈ 100 µg/mL)	MBC ([14]; Salmonella enterica): 362 µM (≈ 200 µg/mL); MBC [19]: 362 µM (≈ 200 µg/mL); MIC [19]: 181 µM (≈ 100 µg/mL); inhibition zone (IZ) [20]: 0.09 millimeter; inhibition zone (IZ) [21]: inactive; inhibition zone (IZ) [22]: inactive; inhibition zone (IZ) [23]: inactive; MBC [24]: 362 µM (≈ 200 µg/mL); MIC [24]: 181 µM (≈ 100 µg/mL); inhibition zone (IZ) [25, 33]: inactive; MBC [26]: 181 µM (≈ 100 µg/mL); MIC [26]: 90.5 µM (≈ 50.1 µg/mL); inhibition zone (IZ) [27]: 0.03 millimeter; inhibition zone (IZ) [28]: inactive; inhibition zone (IZ) [29]: inactive; zone of inhibition at 10 µg/disc [30]: 6 mm; MBC [31]: 362 µM (≈ 200 µg/mL); MIC [31]: 181 µM (≈ 100 µg/mL); MBC [32]: 724 µM (≈ 401 µg/mL); MIC [32]: 724 µM (≈ 401 µg/mL)
696 µM (≈ 400 µg/mL)	348 µM (≈ 200 µg/mL)	696 µM (≈ 400 µg/mL)	CC(=O)N1N=C(c2ccc(Nc3nc(Nc4ccccc4)nc(Nc4ccccc4)n3)cc2)CC1c1ccc(Cl)cc1 (stereo not given)	inactive	inactive	inactive	inactive	inactive	0.08 millimeter	inactive	inactive	inactive	inactive	696 µM (≈ 400 µg/mL)	inactive	inactive	0.09 millimeter	inactive	inactive	696 µM (≈ 400 µg/mL)	MBC ([14]; Salmonella enterica): 696 µM (≈ 400 µg/mL); MBC [19]: 696 µM (≈ 400 µg/mL); MIC [19]: 348 µM (≈ 200 µg/mL); inhibition zone (IZ) [20]: 0.09 millimeter; inhibition zone (IZ) [21]: inactive; inhibition zone (IZ) [22]: inactive; inhibition zone (IZ) [23]: inactive; MBC [24]: 696 µM (≈ 400 µg/mL); MIC [24]: 696 µM (≈ 400 µg/mL); inhibition zone (IZ) [25]: 0.07 millimeter; MBC [26]: 696 µM (≈ 400 µg/mL); MIC [26]: 696 µM (≈ 400 µg/mL); inhibition zone (IZ) [27]: 0.08 millimeter; inhibition zone (IZ) [28]: inactive; inhibition zone (IZ) [29]: inactive; inhibition zone (IZ) [30]: inactive; MBC [31]: 696 µM (≈ 400 µg/mL); MIC [31]: 696 µM (≈ 400 µg/mL); MBC [32]: 696 µM (≈ 400 µg/mL); MIC [32]: 696 µM (≈ 400 µg/mL)
378 µM (≈ 201 µg/mL)	756 µM (≈ 401 µg/mL)	756 µM (≈ 401 µg/mL)	CC(=O)N1N=C(c2ccc(Nc3nc(Nc4ccccc4)nc(Nc4ccccc4)n3)cc2)CC1c1ccco1 (stereo not given)	inactive	0.05 millimeter	inactive	inactive	inactive	inactive	inactive	inactive	inactive	inactive	756 µM (≈ 401 µg/mL)	inactive	inactive	0.09 millimeter	inactive	inactive	756 µM (≈ 401 µg/mL)	MBC [14, 33]: inactive; MBC [19]: 756 µM (≈ 401 µg/mL); MIC [19]: 378 µM (≈ 201 µg/mL); inhibition zone (IZ) [20]: 0.08 millimeter; inhibition zone (IZ) [21]: inactive; inhibition zone (IZ) [22]: inactive; inhibition zone (IZ) [23]: inactive; MBC [24]: inactive; MIC [24]: 756 µM (≈ 401 µg/mL); inhibition zone (IZ) [25]: 0.09 millimeter; MBC [26]: 756 µM (≈ 401 µg/mL); MIC [26]: 378 µM (≈ 201 µg/mL); inhibition zone (IZ) [27]: 0.07 millimeter; inhibition zone (IZ) [28]: inactive; inhibition zone (IZ) [29]: inactive; zone of inhibition at 10 µg/disc [30]: 10 mm; MBC [31]: 756 µM (≈ 401 µg/mL); MIC [31]: 756 µM (≈ 401 µg/mL); MBC [32]: inactive; MIC [32]: 756 µM (≈ 401 µg/mL)

Reference: ChEMBL document CHEMBL1154716, “Synthesis of some new S-triazine based chalcones and their derivatives as potent antimicrobial agents” (2010)
